Measurements reported in ChEMBL document CHEMBL1121405, “Antihypertensive indole derivatives of phenoxypropanolamines with beta-adrenergic receptor antagonist and vasodilating activity” (1980).

Tests used:
Rattus norvegicus [1] = assay: Vasodilator activity in ganglion blocked rats. Values denote percent change in mean arterial blood pressure 30 minutes after dosing rats at 3 mg/kg intravenously; type: functional; conditions: route intravenous
In short: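 Male Wistar rats (275-450 g), urethane 800 mg/kg plus chloralose 60 mg/kg ip, then chlorisondamine 2.5 mg/kg ip for ganglion block. Angiotensin II infused iv at 0.25 or 0.35 μg/min to a new steady pressure. Drug given iv over 3 min; femoral mean arterial pressure recorded at 30 min as % change ± SEM.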

Rattus norvegicus [2] = assay: Antihypertensive activity in spontaneously hypertensive rats after peroral administration; type: functional
In short: (§1)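 SHR, 3-day test. After about 20 min prewarming at 37 °C, indirect systolic pressure by tail cuff at 0 (control), 22, 24, 26 and 46 h. Oral dosing at 0 and 22 h, at 100 mg/kg unless footnoted otherwise. Groups of five rats; maximum mean fall from the control reading is rated in bands (<25, 25-34, 35-44, ≥45 mmHg).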

Rattus norvegicus [3] = organism: Rattus norvegicus; assay: Intrinsic sympathomimetic action in reserpinized rats; type: functional
In short: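 Reserpinized rats given 0.3 mg/kg iv. Read-out is increase in heart rate (bpm), mean ± SEM, n = 3-6.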

Rattus norvegicus [4] = assay: Antihypertensive activity in spontaneously hypertensive rats after peroral administration,; type: functional; in short: as §1
Rattus norvegicus [5] = assay: The compound was tested for antihypertensive activity in spontaneously hypertensive rats after peroral administration, dosed at 30 mg/kg; type: functional; conditions: route oral
In short: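 Conscious spontaneously hypertensive rats, groups of five per compound. Given orally at 0 and 22 h. Before tail-cuff readings, rats were prewarmed to 37 °C for about 20 min. Indirect systolic pressure was read at 0 (control), 22, 24, 26 and 46 h. Activity was scored from the maximum mean fall from control: under 25 mmHg (±), 25-34 (+), 35-44 (++), 45 mmHg and over (+++).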

[6] = target: T1, Adrenergic receptor beta (Rattus norvegicus) (UniProt P18090+P10608+P26255); assay: Beta-adrenergic receptor blockade activity in conscious normotensive rats at a dose of 0.5 mg/kg; type: functional, organism-based; parameters: dose 0.5 mg/kg
Rattus norvegicus [7] = assay: The compound was tested for antihypertensive activity in spontaneously hypertensive rats after peroral administration. Activity value is 35-44 mmHg; type: functional; in short: as §1
Rattus norvegicus [8] = assay: The compound was tested for antihypertensive activity in spontaneously hypertensive rats after peroral administration, Activity value is <25 mmHg; type: functional; in short: as §1
[9] = target: T1, Adrenergic receptor beta (Rattus norvegicus); assay: The compound was tested for beta-adrenergic receptor blockade activity in conscious normotensive rats at a dose of 2 mg/kg; type: functional, organism-based; parameters: dose 2 mg/kg

Compound | Delta MAP (Rattus norvegicus [1]) [%] | Actvity (Rattus norvegicus [2]) [mmHg] | Activity (Rattus norvegicus [3]) [beats min-1] | other results
CSc1ccccc1OCC(O)CNC(C)(C)Cc1c[nH]c2ccccc12 (configuration not stated) | -29 | – | – | –
CC(C)(Cc1c[nH]c2ccccc12)NCC(O)COc1ccccc1N (configuration not stated) | -11 | 44 | 105 | –
Cc1ccccc1OCC(O)CNC(C)(C)Cc1c[nH]c2ccccc12 (configuration not stated) | -18 | 34 | 100 | –
Cc1cc(Cl)ccc1OCC(O)CNC(C)(C)Cc1c[nH]c2ccccc12 (configuration not stated) | 11 | – | – | –
Cc1ccc(OCC(O)CNC(C)(C)Cc2c[nH]c3ccccc23)c(C)c1 (configuration not stated) | 13 | 34 | – | –
CC(C)(Cc1c[nH]c2ccccc12)NCC(O)COc1ccccc1 (configuration not stated) | -26 | <25 | 141 | –
CC(C)(Cc1c[nH]c2ccccc12)NCC(O)COc1ccccc1C(N)=O (configuration not stated) | -25 | 44 | 74 | –
CC(C)NCC(O)COc1cccc2ccccc12 (configuration not stated) [PROPRANOLOL] | – | <25 | – | –
Cc1cccc(C)c1OCC(O)CNC(C)(C)Cc1c[nH]c2ccccc12 (configuration not stated) | -4 | – | – | Actvity (Rattus norvegicus [4]): <25 mmHg
CCC(C)c1ccccc1OCC(O)CNC(C)(C)Cc1c[nH]c2ccccc12 (configuration not stated) | 22 | – | -8 | Actvity (Rattus norvegicus [4]): <25 mmHg
CC(C)NCC(O)COc1cccc2[nH]ccc12 (configuration not stated) [PINDOLOL] | -32 | – | 120 | Actvity (Rattus norvegicus [5]): <25 mmHg
CC(C)(Cc1c[nH]c2ccccc12)NCC(O)COc1ccccc1C(F)(F)F (configuration not stated) | -34 | 44 | 88 | –
Cc1cc(S(C)(=O)=O)ccc1OCC(O)CNC(C)(C)Cc1c[nH]c2ccccc12 (configuration not stated) | -8 | <25 | – | –
Cc1cccc(OCC(O)CNC(C)(C)Cc2c[nH]c3ccccc23)c1C (configuration not stated) | 8 | – | – | inhibition [6]: 79%; Actvity (Rattus norvegicus [7]): 44 mmHg
CC(C)(Cc1c[nH]c2ccccc12)NCC(O)COc1ccccc1F (configuration not stated) | -33 | – | – | Actvity (Rattus norvegicus [8]): <25 mmHg; inhibition [6]: 58%
CC(C)(Cc1c[nH]c2ccccc12)NCC(O)COc1ccccc1C1CCCCC1 (configuration not stated) | 18 | <25 | – | –
CC(C)(Cc1c[nH]c2ccccc12)NCC(O)COc1ccccc1[N+](=O)[O-] (configuration not stated) | -38 | <25 | 106 | –
CC(C)(Cc1c[nH]c2ccccc12)NCC(O)COc1ccccc1C#N (configuration not stated) [BUCINDOLOL] | -26 | 45 | 77 | inhibition [9]: 71%
CC(C)(Cc1c[nH]c2ccccc12)NCC(O)COc1ccccc1-c1ccccc1 (configuration not stated) | 12 | – | – | Actvity (Rattus norvegicus [4]): <25 mmHg
